Source: ChEMBL document CHEMBL1770116, “Glycoglycerolipid analogues inhibit PKC translocation to the plasma membrane and downstream signaling pathways in PMA-treated fibroblasts and human glioblastoma cells, U87MG” (Eur J Med Chem, 2011)
Activity calls are given as the source filed them. The calls are words filed in the database; no cut-off is given here.

Key:
[1] = molecular target: T1, Protein kinase C (PKC) (Homo sapiens) (UniProt O94806+P41743+P17252+P05129+Q05655+P05771+Q05513+Q02156+P24723+Q15139+Q04759); experiment: Inhibition of PKC activation in PMA-treated human fibroblasts assessed as inhibition of translocation to plasma membrane at 0.2 uM pretreated for 1 hr followed by 15 mins challenged with PMA by Western blot/densitometric analysis
Summary of the method: (§1)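 Primary human dermal fibroblasts in 10% FBS DMEM, pretreated 1 h at 37 °C with compound (ethanol vehicle, 0.2–2 range), then 100 nM PMA for 15 min. Controls received 0.005% ethanol ± PMA. 10 µg membrane protein on 10% SDS-PAGE/PVDF, probed with anti-PKC; densitometry. IC50 derived from the inhibition curve.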

[2] = molecular target: T1, Protein kinase C (PKC) (Homo sapiens); experiment: Inhibition of PKC activation in PMA-treated human fibroblasts assessed as inhibition of translocation to plasma membrane at 2 uM pretreated for 1 hr followed by 15 mins challenged with PMA by Western blot/densitometric analysis; summary of the method: as §1
[3] = molecular target: T1, Protein kinase C (PKC) (Homo sapiens); experiment: Inhibition of PKC activation in human U87MG cells assessed as inhibition of translocation to plasma membrane at 2 uM after 24 hrs by Western blot/densitometric analysis; assay type: cell-based; conditions: U-87MG ATCC
Summary of the method: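 U87MG cells (4 × 10^5) cultured in DMEM high glucose/10% FBS, treated 24 h at 37 °C; controls received 0.005% ethanol. Means ± S.D. of three experiments, Student's t-test.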

[4] = molecular target: T1, Protein kinase C (PKC) (Homo sapiens); experiment: Inhibition of PKC activation in PMA-treated human fibroblasts assessed as decrease in MEK phosphorylation at 2 uM pretreated for 1 hr followed by 15 mins challenged with PMA by Western blot/densitometric analysis
Summary of the method: (§2)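 Primary human dermal fibroblasts, 5 × 10^5 cells seeded in DMEM/10% FBS; after 24 h, compound (ethanol vehicle) in 10% FBS DMEM for 1 h at 37 °C, then 100 nM PMA for 15 min. Controls received 0.005% ethanol ± PMA. Cells sonicated; 25 µg total lysate run on 10% SDS-PAGE, blotted to PVDF and probed with phospho-specific antibodies; densitometry.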

Protein kinase C (PKC) = experiment: Inhibition of PKC activation in PMA-treated human fibroblasts assessed as inhibition of translocation to plasma membrane cells pretreated for 1 hr followed by 15 mins challenged with PMA by Western blot/densitometric analysis; summary of the method: as §1
U-87 MG [5] = experiment: Inhibition of human U87MG cell migration assessed as reduction in wound size at 2 uM pretreated for 48 hrs measured after 30 hrs of scratching by scratch migration assay relative to control; assay type: functional, U-87MG ATCC
Summary of the method: (§3)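 U87MG cells (8 × 10^4) pretreated 48 h in 10% FBS DMEM, ethanol-only controls. Wound width photographed under phase contrast at 0, 6, 24 and 30 h post-scratch.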

[6] = Suppression of PKC delta mRNA expression in PMA-treated human fibroblasts at 2 uM pretreated for 1 hr followed by 15 mins challenged with PMA by RT-PCR analysis; assay type: functional, cell-based; conditions: Fibroblast
Summary of the method: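 Fibroblasts pretreated 1 h, then 100 nM PMA for 15 min. RNA taken for real-time PCR of PKCα and PKCδ with SYBR Green and 0.2 µM primers. Cycling: 95 °C for 3 min, then 40 cycles of 95 °C 10 s / 58 °C 30 s; specificity checked by melting curve. Means ± S.D. of four experiments, Student's t-test.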

[7] = Antitumor activity against human U87MG cells assessed as reduction in [3H]thymidine incorporation at 2 uM after 48 hrs by beta counting; assay type: functional, U-87MG ATCC; set-up: scale not given: the % may be the effect or the level left
Summary of the method: (§4)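 [3H]thymidine incorporation in U87MG cells: 4 × 10^4 cells plated, treated 24 h or 48 h; […] [3H]thymidine added for final 4 h at 37 °C; radioactivity counted in trichloroacetic acid-insoluble material by β-counter. Means ± S.D. of four experiments.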

U-87 MG [8] = experiment: Inhibition of human U87MG cell migration at 2 uM pretreated for 48 hrs measured after 6 to 30 hrs of scratching by scratch migration assay relative to control; assay type: functional, cell-based; conditions: U-87MG ATCC; summary of the method: as §3
[9] = molecular target: T1, Protein kinase C (PKC) (Homo sapiens); experiment: Inhibition of PKC activation in PMA-treated human fibroblasts assessed as decrease in FAK phosphorylation at 2 uM pretreated for 1 hr followed by 15 mins challenged with PMA by Western blot/densitometric analysis; summary of the method: as §2
[10] = molecular target: T1, Protein kinase C (PKC) (Homo sapiens); experiment: Inhibition of PKC activation in PMA-treated human fibroblasts assessed as decrease in Raf phosphorylation at 2 uM pretreated for 1 hr followed by 15 mins challenged with PMA by Western blot/densitometric analysis; summary of the method: as §2
[11] = molecular target: T1, Protein kinase C (PKC) (Homo sapiens); experiment: Inhibition of PKC activation in PMA-treated human fibroblasts assessed as decrease in ERK1/2 phosphorylation at 2 uM pretreated for 1 hr followed by 15 mins challenged with PMA by Western blot/densitometric analysis; summary of the method: as §2
[12] = Antitumor activity against human U87MG cells assessed as reduction in [3H]thymidine incorporation at 2 uM after 24 hrs by beta counting; assay type: functional, U-87MG ATCC; set-up: scale not given: the % may be the effect or the level left; summary of the method: as §4

| Structure (SMILES) | inhibition [1] | inhibition [2] | inhibition [3] | further results |
| --- | --- | --- | --- | --- |
| OCC(CO)O[C@@H]1O[C@H](CO)[C@H](O)[C@H](O)[C@H]1O | 27% | 50% | – | – |
| CCCCCCCCCC(=O)OC[C@H]1O[C@@H](OC(CO)CO)[C@H](O)[C@@H](O)[C@H]1O | – | – | inactive | – |
| CC(C)CC(=O)OC[C@H]1O[C@@H](OC(CO)CO)[C@H](O)[C@@H](O)[C@H]1O | 23% | 99% | 58% | inhibition [4]: Active; IC50 (Protein kinase C (PKC)): 480 nM; inhibition at 2 µM (U-87 MG [5]): 16%; Activity [6]: Active; Activity [7]: 30%; inhibition (U-87 MG [8]): Active; inhibition [9]: Active; inhibition [10]: Active; inhibition [11]: Active; Activity [12]: 25% |
| CCCCCC(=O)OC[C@H]1O[C@@H](OC(CO)CO)[C@H](O)[C@@H](O)[C@H]1O | 35% | 64% | – | – |
| O=C(CC1CCCCC1)OC[C@H]1O[C@@H](OC(CO)CO)[C@H](O)[C@@H](O)[C@H]1O | 38% | 52% | – | – |
